Screening data: PubChem BioAssay, Broad Institute
FN deposit inh: fibronectin deposition inhibition; AH1F fibroblasts, Alexa488-fibronectin deposition fluorescence, overnight; inhibition, % at 12.6 µM; hit rate 0.086% among 350,000; AID 743247;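 active means mean inhibition across replicates of 30% or more, regardless of how many single replicates reach that level; inconclusive means mean under 30% yet at least half of replicates reach 30%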;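 further: positive control wells lacked labelled fibronectin entirely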
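Assay system: AH1F fibroblast monolayer, labelled fibronectin deposition. Amount: 10000 cells per well. Also added: labelled fibronectin 24 nM. Compound: single-point pinned compound. Incubation: cell attachment 1 h, compound and FN exposure overnight. Detection: fluorescence after three HBSS washes, excitation 485 nm, emission 525 nm. Read-out: inhibition of fibronectin deposition signal.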
PGC1a acetyl inh: modulators of PGC1a acetylation. U2OS PGC1a acetylation, AlphaScreen anti-acetyl-lysine; with virally co-expressed GCN5 acetyltransferase. inhibition, % at 15.6 µM. hit rate 0.17% among 350,000;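 active means every replicate shows inhibition of at least 40%; inconclusive means mean inhibition at least 40% but some replicate below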;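 further: 0% = neutral control wells and 100% = positive control wells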
Env fusion inh: inhibitors of HIV Env-mediated cell fusion; HeLa-JRFL Env/CEM21 cell fusion, luciferase; inhibition, % at 12.3 µM; hit rate 1.1% among 360,000; AID 651610;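 active means mean replicate inhibition score of at least 50 and every replicate individually at or above 50; inconclusive means only one of the two criteria met; inactive means mean below 50 and not all replicates reaching 50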;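 further: 0% = plate neutral controls and 100% = maraviroc near 300 nM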
PglD inh: blocks C. jejuni PglD acetyltransferase activity; inhibition, % at 12.5 µM; hit rate 0.098% among 360,000; purified PglD enzyme, DTNB colorimetric CoA detection; in the data active means inhibition above about 16%, passing the limit was not always enough; inconclusive means no clear call, values can overlap the other calls
rRNA inh HTS: inhibits bacterial ribosomal RNA function over humanized ribosomes. E. coli WT GFP vs humanized-ribosome RFP mutants, fluorescence, 24 h; active compounds read low; DMSO median 0, no signal -100. GFP signal change (wild-type ribosome), % (test concentration not listed). hit rate 1.6% among 350,000. AID 720706;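 active means significant combined selectivity score with lowered wild-type GFP, culture density cut under 30%, mutant RFP and density less affected; inactive means any of these conditions unmet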
DENV2 CPE rescue: protects cells from dengue virus 2 cytopathic effect | DENV2-infected cells, cytopathic effect rescue, plate reader | CPE inhibition, % at 9.99 µM | hit rate 1.7% among 350,000; in the data active means CPE inhibition above about 20%, passing the limit was not always enough; inconclusive means no clear call, values can overlap the other calls; tested in BHK-21 cells;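 further: 0% = median of neutral control wells and 100% = median of positive control wells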
* = called active by the depositor; ? = inconclusive; / = not tested or not shown; [ ] = remark or other dose. A selection: hits, their analogues and other compounds. The true share with any hit is near 3.5%.

SMILES	FN deposit inh	PGC1a acetyl inh	Env fusion inh	PglD inh	rRNA inh HTS	DENV2 CPE rescue
O=C(NCC[C@@H]1CC[C@H](NS(=O)(=O)c2ccc(F)cc2)[C@@H](CO)O1)c1ccc2c(c1)OCO2	-8.7	-2.3	-13.4[16.7 µM]	1.0	-1.9	13.3
N#Cc1cc(O)c(-n2nnc3ccccc32)cc1C#N	-2.9	-6.5	-1.2	3.8	8.9	0.5
CCOc1ccc(CCNC(=O)c2ccc(CS(=O)Cc3ccc(Cl)cc3)o2)cc1 (stereo not given)	-19.2	-0.6	24.3	2.2	-6.0	0.6
c1ccc(-c2csc(-c3ccc(-c4csnn4)cc3)n2)cc1	-11.1	/	-24.5	/	-0.6	54.2*
CCN(CC)CC(=O)Nc1sc(C)cc1C(=O)c1ccccc1	0.8	-4.9	18.1	-4.3	-29.4	12.0
CCOC(=O)C1=C(C)Nc2nc(SCc3cccnc3)nn2C1c1ccc(OC)cc1 (stereo not given)	2.3	-15.4	61.5*	-4.1	2.2	-2.3
O=C(Nc1ccc2c(c1)OCO2)N[C@@H]1C=C[C@H](CC(=O)N2CCN(c3ccccc3)CC2)O[C@H]1CO	-8.0	-3.9	9.3[16.7 µM]	0.8	-2.0	-2.8
CCn1nc2cc(C(=O)NCc3cc(C(F)(F)F)cc(C(F)(F)F)c3)ccc2c1OC	-6.1	-0.4	-15.3	-2.2	5.1	-8.5
CCC(=O)N1CCCCN2[C@H](CO)[C@@H](c3ccc(-c4ccc(F)cc4)cc3)[C@H]2C1	/	0.6	/	-0.1	5.0	31.1*
O=C(CCCc1ccccc1)Nc1ccnn1C1CCN(Cc2ccccc2)CC1	5.5	1.8	2.8	/	5.6	-1.4
C[C@H](CO)N1C[C@H](C)[C@H](CN(C)Cc2ccc3c(c2)OCO3)OCCCC[C@H](C)Oc2ccc(NC(=O)Nc3ccc(C(F)(F)F)cc3)cc2C1=O	-1.4	-9.1	60.6*[16.7 µM]	-1.6	-4.8	-29.5
COc1ccc([C@H]2CC(=O)C=C(c3ccc4cc[nH]c4c3)C2)cc1	-1.6	1.9	3.8	8.7	-2.5	65.5*
Cc1csc2ncnc(NNC(=O)c3ccc(Cl)cc3)c12	0.2	/	65.7*	/	/	-2.9
C/C=C/c1ccc([C@H]2[C@@H](CO)N3CCCCN(C)C[C@H]23)cc1	/	-5.2	/	3.2	5.4	54.1*
C[C@@H](NC(=O)C[C@@H]1C=C[C@H](NC(=O)C2CCC2)[C@@H](CO)O1)c1ccccc1	-1.6	5.9	20.3[16.7 µM]	9.2	0.7	24.3*
CCCNC(=O)C[C@H]1CC[C@H]2[C@@H](COC[C@H](O)CN2C(=O)Nc2ccccc2OC)O1	-11.0	15.7	/	0.8	4.1	20.9*
C[C@@H]1CN([C@@H](C)CO)C(=O)c2cc(NC(=O)NC3CCCCC3)ccc2O[C@@H](C)CCCCO[C@H]1CN(C)Cc1ccncc1	2.8	-10.9	7.8[16.7 µM]	4.8	-6.0	3.1
CNC[C@@H]1Oc2ccc(NC(=O)C3CC3)cc2CC(=O)N([C@H](C)CO)C[C@@H]1C	/	9.4	-11.9[16.7 µM]	-1.6	3.9	-8.7
CN1C(=O)c2cc(NC(=O)Nc3ccccc3)ccc2OC[C@@H]2O[C@H](CC(=O)NC3CCC3)CC[C@H]21	-0.5	-3.8	9.1[16.7 µM]	0.3	-1.9	1.0
COc1ccc(C(=O)OCC(=O)Nc2nnc(-c3ccccc3)o2)cc1	0.9	7.2	-31.9	1.2	1.7	-8.4
COc1ccc(-c2cc(NC(C)=O)c3ncc(-c4ccc(OC)c(OC)c4)n3c2)cc1OC	1.1	2.3	8.4	4.9	8.1	-2.5
Clc1ccc(CSc2nnc(Cn3cnc4ccccc43)o2)cc1	-12.0	8.1	86.9*	-3.7	/	/
C[C@H](CO)N1C[C@H](C)[C@@H](CN(C)Cc2ccc(C(F)(F)F)cc2)OCCCC[C@H](C)Oc2ccc(NS(=O)(=O)c3ccc(Cl)cc3)cc2C1=O	-2.6	-12.7	55.0*[16.7 µM]	2.4	1.0	3.9
CCOc1ccc(NC(=O)c2nn(C)c(C(=O)Nc3ccc(OCC)cc3)c2[N+](=O)[O-])cc1	0.4	-12.4	7.4	-5.1	-1.6	34.3*
Cc1cc(C(=O)Nc2cccc3c2O[C@H](CN(C)C(=O)NC(C)C)[C@@H](C)CN([C@H](C)CO)C3=O)n(C)n1	-5.8	-2.6	/	-1.2	1.2	-2.8
SMILES	FN deposit inh	PGC1a acetyl inh	Env fusion inh	PglD inh	rRNA inh HTS	DENV2 CPE rescue
N#C[C@@H]1[C@H](c2ccc(C#Cc3ccccc3F)cc2)[C@H](CO)N1C(=O)C1CCC1	-7.8	-6.0	-6.3[16.7 µM]	-1.6	1.3	101.7*
CO[C@@H]1CN(C)C(=O)c2cc(NS(C)(=O)=O)ccc2OC[C@H](C)NC[C@H]1C	-15.7	-5.5	-8.2[16.7 µM]	2.7	-0.2	18.2
CCC(=O)Nc1ccc2c(c1)C(=O)N(C)C[C@H](OC)[C@@H](C)CN(C(=O)c1cccnc1)[C@@H](C)CO2	-5.4	3.2	-0.3[16.7 µM]	43.2	1.9	-3.1
CC(C)(C)NC[C@@H](O)COc1cccc2c1CCCC2=O	-2.6	/	25.1	6.4	10.8	30.9*
COc1cccc(-c2ccc([C@H]3[C@@H](CO)N4CCCCN(Cc5cncnc5)C[C@@H]34)cc2)c1	/	7.1	/	-4.7	4.9	/
CC(C)(C)[S@@](=O)N1Cc2cc(C(=O)N3CCCCC3)nc(-c3cccc(-c4ccc(F)cc4)c3)c2[C@H]1CCO	1.8	15.1	3.0[16.7 µM]	0.7	-6.3	0.4
CC=Cc1ccc2n(c1=O)C[C@@H]1[C@@H](CO)[C@H](C(=O)Nc3ccccc3)[C@H]2N1C(=O)CC (mixture of isomers)	/	/	/	-1.6	0.6	-4.9
Cc1ccccc1CS(=O)(=O)c1nnc([C@H](Cc2ccccc2)NC(=O)OC(C)(C)C)o1	/	54.9*	/	-2.8	14.4	1.2
CCOC(=O)c1c(C)[nH]c(C)c1S(=O)(=O)NCC1CCN(Cc2ccccc2F)CC1	0.2	4.0	7.1	-1.2	5.0	-3.4
C=CCOc1ccc(C2C3=C(CCCC3=O)N(CC(=O)O)C3=C2C(=O)CCC3)cc1OCC	-5.7	21.0	6.3	1.4	3.0	-5.0
O=C(C[C@@H]1CC[C@H](NC(=O)Cc2cccnc2)[C@@H](CO)O1)Nc1ccccc1	/	-2.0	/	/	1.8	44.3*
CC(=O)n1cc([C@H]2C=C(C(=O)Nc3ccccc3)O[C@@H](OCc3ccc(CO)cc3)C2)c2ccccc21	/	/	/	-2.7	/	/
COc1ccc(Cn2c(SCc3cc(C)ccc3C)nc3cc(OC)c(OC)cc3c2=N)cc1	/	/	11.3	-3.6	/	/
COc1ccc2c3c(n(C)c2c1)[C@@H](CO)N(C(=O)c1cccnc1)CC31CCN(S(=O)(=O)c2ccccc2)CC1	/	3.4	/	/	-2.0	39.1*
O=C(c1ccccn1)N1C[C@@H]2N[C@H](C1)C2c1ccc(-c2ccccc2F)cc1 (stereo not given in full)	-1.8	-8.3	/	/	-2.7	-4.9
CCC(=O)N1CC2(C1)[C@H](c1ccccc1)[C@@H](CO)N2C(=O)c1ccncc1	/	-0.7	/	/	3.2	23.0*
COc1ccc(CNc2ncnc3c2[nH]c2cc(OC)c(OC)cc23)cc1	1.3	-10.3	-10.4	-5.5	-58.5	5.6
Cc1cc(C)c2nc(NNC(=O)c3ccc(S(=O)(=O)N4CCCCC4)cc3)sc2c1	23.5	/	/	-1.5	-11.7*	-6.0
O=C(NCC1CC1)C1(S(=O)(=O)c2ccccc2)CC=CC1	2.5	8.1	13.4	-5.7	9.6	21.5*
CN(C)CC(=O)N[C@@H]1CC[C@H](CCNC(=O)C2CCCC2)O[C@@H]1CO	/	12.9	-15.8[16.7 µM]	1.9	2.4	53.6*
